From ChEMBL document CHEMBL1153879, “Synthesis and pharmacokinetic evaluation of novel N-acyl-cordycepin derivatives with a normal alkyl chain” (Eur J Med Chem, 2009) come the findings set out here.

The structures appear in SMILES notation.

Data set [1] relates to Mus musculus. The data set can be described thus: Cmax in C57BL/6 mouse at 500 umol/kg, po assessed as transformed cordycepin levels. To be noted: in vivo.
Data set [2] is described as follows: Cmax in C57BL/6 mouse at 0.5 umol/kg, po. Details: dose 0.5 umol/kg, route oral. Format: ADME, organism-based. To be noted: in vivo. The procedure, abridged: (§1)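 Male C57BL/6 mice (20±2 g, 7 weeks old) received a single oral dose in 2% Tween-80 aqueous solution. Blood was extracted with MeOH or EtOAc, depending on the compound, and assayed by HPLC. Parameters were derived from the mean profiles (n=5).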

Data set [3] in a line: Half life in C57BL/6 mouse at 0.5 umol/kg, po. Format: ADME, organism-based. The note with it: in vivo. The procedure, abridged: as §1
Data set [4] can be described thus: Tmax in C57BL/6 mouse at 0.5 umol/kg, po. Format: ADME, organism-based. To be noted: in vivo. The procedure, abridged: as §1
Data set [5] can be described thus: AUC in C57BL/6 mouse at 0.5 umol/kg, po. Format: ADME, organism-based. To be noted: plasma. The procedure, abridged:
as §1

In data set [6] the test system is Mus musculus. The data set can be described thus: AUC in C57BL/6 mouse at 0.5 umol/kg, po assessed as transformed cordycepin levels. Format: ADME, organism-based, Plasma. To be noted: in vivo, in the assay text read “500 umol/kg” for “0.5 umol/kg”. In short, it runs like this: as §1
The subject of data set [7] is Mus musculus. The data set can be described thus: Tmax in C57BL/6 mouse at 0.5 umol/kg, po assessed as transformed cordycepin levels. Format: ADME, organism-based. To be noted: in vivo. The procedure, abridged:
as §1

For data set [8], the system named is Mus musculus. The data set can be described thus: Half life in C57BL/6 mouse at 0.5 umol/kg, po assessed as transformed cordycepin levels. Format: ADME, organism-based. The note with it: in vivo, in the assay text read “500 umol/kg” for “0.5 umol/kg”. The procedure, abridged:
as §1

Data set [9] relates to Mus musculus. Description: Half life in C57BL/6 mouse at 500 umol/kg, po assessed as transformed cordycepin levels. The note with it: in vivo.

As a reminder, the Cmax is the peak of the concentration-time curve. What is called half-life is the time in which the quantity being followed falls by half. A low value points to rapid decline. The Tmax is the time at which the peak concentration occurs. The term AUC denotes concentration integrated over time. Regarding `CCCCCCCC(=O)Nc1ncnc2c1ncn2[C@@H]1O[C@H](CO)C[C@H]1O`, the Cmax in the data set on Mus musculus [1] came out at 20.6 µM; in data set [2] it was 310 µM. This compound also gave a half-life in data set [3] of 6.8 h. Besides, the Tmax stood at 5 h in [4] and 7 h in the data set with Mus musculus [7]. Besides, the area under the curve (AUC) in [5] is 1310 µM·h; in the data set with Mus musculus [6], 83.7 µM·h. In addition, the t1/2 in the data set with Mus musculus [8] was 9.4 h.
Consider `CCCCCCCCCCCCCCCCCC(=O)Nc1ncnc2c1ncn2[C@@H]1O[C@H](CO)C[C@H]1O`, for which the Cmax in the data set on Mus musculus [1] stood at 2.2 µM; in data set [2] it was 22.1 µM. This compound also showed a half-life in [3] of 8.6 h. Besides, the Tmax was 8 h in data set [4] and 10 h in the data set with Mus musculus [7]. Besides, the AUC in data set [5] worked out at 32.5 µM·h; with Mus musculus [6] it was 3.7 µM·h. Further, in the data set on Mus musculus [8], the t1/2 was 10.8 h.
For `CCC(=O)Nc1ncnc2c1ncn2[C@@H]1O[C@H](CO)C[C@H]1O`, the figures for the Cmax (in the data set on Mus musculus [1]; in data set [2]) were 14.1 µM and 120 µM, respectively. This compound also showed a half-life in [3] of 4.4 h. Also, the figures for the Tmax (in data set [4]; with Mus musculus [7]) were 3 h and 5 h, respectively. Moreover, the AUC came out at 356 µM·h in data set [5] and 59.9 µM·h in the data set on Mus musculus [6]. The t1/2 in the data set on Mus musculus [8] came to 7.5 h.
As for `CCCCCCCCCCCC(=O)Nc1ncnc2c1ncn2[C@@H]1O[C@H](CO)C[C@H]1O`, the Cmax in the data set with Mus musculus [1] was 15 µM; in [2], 160 µM. Also, in the data set with Mus musculus [9], the t1/2 was found to be 10.5 h. Further, the half-life in data set [3] is 8.3 h. The Tmax came to 6 h in data set [4] and 8 h in the data set on Mus musculus [7]. Further, the AUC in data set [5] turned out to be 672 µM·h; in the data set with Mus musculus [6] it was 69.1 µM·h.
Take `Nc1ncnc2c1ncn2[C@@H]1O[C@H](CO)C[C@H]1O` [CORDYCEPIN]: the Cmax (in the data set on Mus musculus [1]; in data set [2]) was 10.1 µM throughout. The half-life in data set [3] is 2.1 h. For the same compound, the Tmax (in [4]; with Mus musculus [7]) was 1.5 h each time. Besides, the AUC (in data set [5]; with Mus musculus [6]) was 19.2 µM·h each time. In the data set with Mus musculus [8], the t1/2 is 2.1 h.
